Screens: PubChem BioAssay, The Scripps Research Institute Molecular Screening Center
GPR7 antagonist: antagonists of human GPR7 (neuropeptides B/W receptor 1). GPR7-expressing cells, fluorescence antagonist assay. P48145. inhibition, % at 4.4 µM. AID 1861. hit rate 1.1% among 290,000; in the data active means inhibition above about 16%, passing the limit was not always enough;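 further: cells stimulated with the agonist NPW; 0% = agonist with vehicle and 100% = vehicle without agonist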
Target sequence (P48145 whole entry, looked up): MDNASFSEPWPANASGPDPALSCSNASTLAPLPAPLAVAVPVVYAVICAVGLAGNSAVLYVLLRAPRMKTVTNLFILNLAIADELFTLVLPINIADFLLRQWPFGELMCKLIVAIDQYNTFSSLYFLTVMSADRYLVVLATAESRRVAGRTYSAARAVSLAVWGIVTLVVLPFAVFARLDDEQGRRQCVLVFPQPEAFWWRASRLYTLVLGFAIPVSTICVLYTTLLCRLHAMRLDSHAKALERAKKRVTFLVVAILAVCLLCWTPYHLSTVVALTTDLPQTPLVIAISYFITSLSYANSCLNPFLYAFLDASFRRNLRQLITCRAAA
TAAR1 agonist: agonists of human TAAR1; Q96RJ0; CHO RD-HGA16 TAAR1, Fluo-8 calcium fluorescence; vehicle wells 0%, saturating PEA agonist 100%; activation, % at 3 µM; hit rate 0.99% among 360,000;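 active means activation above the mean activation of all test compounds in the run plus 3 SD, cut at about 38% in these data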
Target sequence (Q96RJ0 whole entry, looked up): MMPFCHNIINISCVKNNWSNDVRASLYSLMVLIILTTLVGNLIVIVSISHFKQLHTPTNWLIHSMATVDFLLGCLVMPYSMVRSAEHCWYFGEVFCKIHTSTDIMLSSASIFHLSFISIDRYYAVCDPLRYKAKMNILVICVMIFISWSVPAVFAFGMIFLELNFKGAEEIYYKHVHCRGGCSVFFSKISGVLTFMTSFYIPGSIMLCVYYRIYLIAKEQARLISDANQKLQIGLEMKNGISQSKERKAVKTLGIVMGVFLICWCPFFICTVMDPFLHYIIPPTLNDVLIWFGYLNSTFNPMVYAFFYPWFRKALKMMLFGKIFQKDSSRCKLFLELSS
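Assay system: CHO-derived RD-HGA16 cells with stable Gα16 and human TAAR1; timing: 17-24 h seeding, 75 min 37 °C dye, 30 min RT; read-out: % activation from peak over basal fluorescence ratio, DMSO-to-PEA scaled; measured by: kinetic Fluo-8 calcium fluorescence; benchmarks: low control DMSO, high control PEA (EC100); doses: 3 µM single concentration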
TAAR1 antagonist: human TAAR1 antagonism; CHO RD-HGA16 TAAR1, Fluo-8 calcium fluorescence, antagonist; Q96RJ0; hit rate 1.5% among 360,000; inhibition, % at 3 µM;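 active means inhibition above a per-plate cutoff, the mean inhibition of test compounds on that plate plus 3 SD, cut at about 49% in these data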;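 further: 0% = DMSO plus EC80 beta-PEA response and 100% = DMSO alone without agonist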
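Test system – hTAAR1-expressing CHO RD-HGA16 cells, Gα16-coupled · Reagent – β-PEA at EC80 concentration, post-compound challenge · Compound dosing – 3 µM, single point · Timing – 140 s kinetic read after compound, 140 s after agonist · Detection – Fluo-8 intracellular calcium dye fluorescence, real-time kinetic reads · Control set – DMSO and EC80 PEA controls · Repeats – n of 1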
OX1R antag-1: OX1R (human) antagonism | O43613 | OX1R-expressing cells, FRET antagonist read-out | inhibition, % at 6.6 µM | hit rate 1.8% among 330,000; in the data active means inhibition mostly above about 38%, no sharp cut-off; inactive means mostly below about 40%;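 further: 0% = agonist challenge alone and 100% = reference antagonist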
CHO parental Ca: counter-screen: ATP calcium response change in parental CHO cells; hit rate 0.63% among 330,000; inhibition, % at 5.6 µM; parental CHO-K1, ATP-induced calcium, Fluo-8 fluorescence;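 active means inhibition above that plate's mean sample inhibition plus 3 SD, cut at about 26% in these data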;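 further: 0% = ATP-challenged DMSO wells and 100% = DMSO wells without ATP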
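Test system: parental CHO cells; detection: calcium-sensitive Fluo-8 fluorescence; evaluation: percent inhibition of calcium signal; also added: ATP as calcium-mobilizing challenge; repeats: one well per compound; control set: ATP-challenged DMSO wells low, unchallenged DMSO wells high; compound: single nominal dose of 5.6 µM per compound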
OX1R antag-2: blocks the human orexin 1 receptor. O43613. CHO/OX1R cells, Fluo-8 calcium fluorescence, orexin A. inhibition, % at 5 µM. hit rate 0.43% among 330,000. AID 434989;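 active means inhibition above its plate's threshold, mean inhibition of all tested compounds on the plate plus 3 SD, cut at about 37% in these data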;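 further: 0% = orexin A challenge wells and 100% = SB-334867-A antagonist wells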
OX1R Ca confirm: confirmation of human orexin 1 receptor antagonists; shares compounds with OX1R antag-2; CHO/OX1R cells, orexin A calcium Fluo-8 fluorescence; inhibition, % at 5 µM; hit rate 38% among 1,100; AID 492963; in the data active means inhibition above about 29%;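 further: 0% = agonist challenge alone and 100% = reference antagonist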
CHO Ca counter: signal in parental CHO cells, OX1R antagonist counter-screen; inhibition, % at 5.6 µM; hit rate 9.3% among 1,100; shares compounds with OX1R antag-2; parental CHO-K1, ATP-induced calcium, Fluo-8 fluorescence;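 active means inhibition above a per-plate limit, the mean inhibition of that plate's test compounds plus 3 SD, cut at about 25% in these data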;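 further: 0% = ATP challenge with DMSO and 100% = DMSO without ATP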
OX1R HTRF conf: confirmation of human orexin 1 receptor antagonists, HTRF format; shares compounds with OX1R antag-1; OX1R-expressing cells, HTRF antagonist assay; inhibition, % at 6.6 µM; hit rate 49% among 1,800; AID 492964; in the data active means inhibition above about 55%;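 further: CHO cells expressing OX1R stimulated with orexin A at about EC80; 0% = agonist challenge alone and 100% = reference antagonist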
CHO-K1 HTRF cnt: counter-screen: parental CHO-K1 HTRF response; shares compounds with OX1R antag-1; hit rate 48% among 1,800; parental CHO-K1 cells, HTRF counterscreen; inhibition, % at 6.6 µM; in the data active means inhibition above about 17%;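 further: 0% = agonist challenge with vehicle and 100% = vehicle alone without agonist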
Numbers without * were called inactive. An excerpt weighted towards active compounds, which were near 4.5% of everything screened.

Results for COc1ccc(CN2CC[C@H]3C=CC[C@@H](C(=O)Nc4ccc(Cl)c(C(F)(F)F)c4)[C@H]3C2=O)cc1OC ?
TAAR1 agonist: 14; TAAR1 antagonist: 17; OX1R antag-1: 86*; CHO parental Ca: -26; OX1R antag-2: 63*; OX1R Ca confirm: 70*; CHO Ca counter: -12; OX1R HTRF conf: 89*; CHO-K1 HTRF cnt: 3

How did Cc1ccsc1C(=O)OCC(=O)N(Cc1ccccc1)C(C)C do in these assays?
TAAR1 agonist: 4; TAAR1 antagonist: 11; OX1R antag-1: 76*; CHO parental Ca: -27; OX1R antag-2: 40*; OX1R Ca confirm: 25; CHO Ca counter: -7; OX1R HTRF conf: 68*; CHO-K1 HTRF cnt: -2

How did C#CCNC(=O)C1=C[C@H](c2csc3ccccc23)[C@@H](CCCO)[C@H](OCC)O1 do in these assays?
GPR7 antagonist: -6; TAAR1 agonist: 5; TAAR1 antagonist: 9; OX1R antag-1: 26; CHO parental Ca: -24; OX1R antag-2: -14

Results for COc1ccc(CCNC(=O)c2ccc(F)c(S(=O)(=O)N3CCCCC3)c2)cc1 ?
TAAR1 agonist: 3; TAAR1 antagonist: -4

What do the screens show for `O=[N+]([O-])c1ccc2c(c1)ncn2-c1ccccc1`?
GPR7 antagonist: 10; TAAR1 agonist: -1; TAAR1 antagonist: -9; OX1R antag-1: 43; CHO parental Ca: -12; OX1R antag-2: -11

How did Cc1ccc(/C=N/NC(=O)c2cccs2)cc1[N+](=O)[O-] do in these assays?
GPR7 antagonist: 4; TAAR1 agonist: 3; TAAR1 antagonist: 19; OX1R antag-1: 109*; CHO parental Ca: -25; OX1R antag-2: 30; OX1R Ca confirm: 15; CHO Ca counter: 3; OX1R HTRF conf: 92*; CHO-K1 HTRF cnt: 15

How did S=c1[nH]nc(-c2cc(-c3ccccc3)n[nH]2)n1/N=C/c1cccs1 do in these assays?
GPR7 antagonist: -12; TAAR1 agonist: 0; TAAR1 antagonist: -17; OX1R antag-1: 88*; CHO parental Ca: -9; OX1R antag-2: 53*; OX1R Ca confirm: 27; CHO Ca counter: 3; OX1R HTRF conf: 62*; CHO-K1 HTRF cnt: 4

How did Cc1nc2c(ccc3nc(NC(=O)Cc4cccc5ccccc45)sc32)s1 do in these assays?
GPR7 antagonist: -10; TAAR1 agonist: -1; TAAR1 antagonist: 3; OX1R antag-1: 90*; CHO parental Ca: -2; OX1R antag-2: 56*; OX1R Ca confirm: 64*; CHO Ca counter: -19; OX1R HTRF conf: 90*; CHO-K1 HTRF cnt: 5

How did COc1ccccc1C(=O)Nc1nc(-c2ccc(S(=O)(=O)N3CCOCC3)cc2)cs1 do in these assays?
GPR7 antagonist: -2; TAAR1 agonist: 31; TAAR1 antagonist: 69*; OX1R antag-1: 89*; CHO parental Ca: 24; OX1R antag-2: 33; OX1R Ca confirm: 56*; CHO Ca counter: 29*; OX1R HTRF conf: 58*; CHO-K1 HTRF cnt: 15

How did Cc1cccnc1N=O do in these assays?
TAAR1 agonist: 0; TAAR1 antagonist: -18

How did O=C(Cc1ccccc1)NNC(=O)c1ccc(NC(=O)c2ccccc2)cc1 do in these assays?
GPR7 antagonist: -8; TAAR1 agonist: 4; TAAR1 antagonist: 13; OX1R antag-1: 15; CHO parental Ca: -12; OX1R antag-2: -11

Results for COc1cc(CN2C[C@@H](CO)O[C@@H](n3cnc4c(NC5CCC5)ncnc43)C2)cc(OC)c1OC ?
TAAR1 agonist: 2; TAAR1 antagonist: -4

What do the screens show for `N#Cc1ccc(C(=O)N2CCC3CC2c2cc(N4CCCCC4)ccc23)cc1` (configuration not stated)?
TAAR1 agonist: 4; TAAR1 antagonist: 7

How did CCCCN1CC(COc2ccc(OC)cc2)OCCS1(=O)=O (configuration not stated) do in these assays?
TAAR1 agonist: -2; TAAR1 antagonist: 0

What do the screens show for `O=C(NCCCN1CCCC1=O)C(=O)NCC1OCCCN1S(=O)(=O)c1ccccc1` (configuration not stated)?
TAAR1 agonist: 0; TAAR1 antagonist: 10

Results for COc1ccccc1N(C)S(=O)(=O)c1ccc(Cl)c(C(=O)OCc2c(C)noc2C)c1 ?
GPR7 antagonist: -4; TAAR1 agonist: 14; TAAR1 antagonist: 38; OX1R antag-1: 54*; CHO parental Ca: -4; OX1R antag-2: 26; OX1R Ca confirm: 13; CHO Ca counter: -7; OX1R HTRF conf: 34; CHO-K1 HTRF cnt: -1

How did O=C(OCc1cc(=O)n2c(n1)sc1ccccc12)c1cccc(O)c1 do in these assays?
GPR7 antagonist: -9; TAAR1 agonist: 5; TAAR1 antagonist: 17; OX1R antag-1: 97*; CHO parental Ca: 14; OX1R antag-2: 34; OX1R Ca confirm: 52*; CHO Ca counter: -9; OX1R HTRF conf: 86*; CHO-K1 HTRF cnt: 6

What do the screens show for `O=C(N/N=C/c1ccc(-c2ccccc2Cl)o1)c1ccccc1`?
GPR7 antagonist: -6; TAAR1 agonist: 6; TAAR1 antagonist: 31; OX1R antag-1: 53; CHO parental Ca: -11; OX1R antag-2: 4

What do the screens show for `CCc1nc2c(OCc3ccc4c(c3)OCO4)cccn2c1N(C=O)Cc1ccccc1`?
TAAR1 agonist: 3; TAAR1 antagonist: 11

How did Cn1cc(/C=C(\C#N)C(=O)Nc2ccccc2O)c2ccccc21 do in these assays?
GPR7 antagonist: -2; OX1R antag-1: 68*; CHO parental Ca: -8; OX1R antag-2: 57*; OX1R Ca confirm: 57*; CHO Ca counter: 10; OX1R HTRF conf: 89*; CHO-K1 HTRF cnt: 11

How did Cc1c(C(=O)OC(C)C(=O)N(C)Cc2ccccc2)oc2ccccc12 (configuration not stated) do in these assays?
TAAR1 agonist: 6; TAAR1 antagonist: 5; OX1R antag-1: 86*; CHO parental Ca: -19; OX1R antag-2: 53*; OX1R Ca confirm: 53*; CHO Ca counter: -10; OX1R HTRF conf: 88*; CHO-K1 HTRF cnt: 4
